Measured values from different studies.
Compare with care: the assays were run in different laboratories.
HTR2A: 5-hydroxytryptamine receptor 2A (HTR2A, Homo sapiens, UniProt P28223)
HDAC2: Histone deacetylase 2 (HDAC2, Homo sapiens, UniProt Q92769)
ADORA2A: Adenosine receptor A2a (ADORA2A, Homo sapiens, UniProt P29274)

SMILES	target	test	quantity	result
N#C[C@@]12C[C@@H]1[C@@H](n1cnc3c(NCc4cccc(Cl)c4)nc(I)nc31)[C@H](O)[C@@H]2O	HTR2A	ligand displacement, radioligand	Ki	4.9 µM
O=C(NO)c1cncc(OS(=O)(=O)Oc2ccc(C(F)(F)F)cc2)c1	HDAC2	enzyme activity, inhibitor, fluorescence	Ki	1.31 µM
COc1ccccc1CC1CCN(CC(=O)c2cc(C)[nH]c2C)C1 (stereo not drawn)	HTR2A	calcium signal, antagonist	IC50	13.2 µM
N#C[C@@]12C[C@@H]1[C@@H](n1cnc3c(N[C@@H](C4CCC4)C4CC4)nc(I)nc31)[C@H](O)[C@@H]2O	ADORA2A	ligand displacement, radioligand	Ki	> 10 µM
CC(C)=CCNc1ncnc2c1ncn2[C@@H]1O[C@H](CO)[C@@H](O)[C@H]1O	ADORA2A	G protein activation, agonist	EC50	6.4 µM
Cc1[nH]c2ccccc2c1SCCNC(=O)C1NCCC1C1CC1 (stereo not drawn)	HTR2A	calcium signal, antagonist	IC50	31.7 µM
C=CCO[C@H]1O[C@H](CO)[C@@H](OP(=O)(O)O[C@H]2O[C@H](CO)[C@@H](O)[C@H](O)[C@@H]2O)[C@H](O)[C@@H]1O	CLEC4E (Homo sapiens, UniProt Q9ULY5)	binding, BLI	Kd	1.59 µM
O=C(/C=C/c1cccc(OS(=O)(=O)Oc2ccc(C(F)(F)F)cc2)c1)NO	HDAC2	enzyme activity, inhibitor, fluorescence	Ki	0.105 µM
CN(C)c1ncnc2c1ncn2[C@@H]1O[C@H](CO)[C@@H](O)[C@H]1O	ADORA2A	G protein activation, agonist	EC50	3.2 µM
